Results reported in ChEMBL document CHEMBL4321820, “Identification and Optimization of Mechanism-Based Fluoroallylamine Inhibitors of Lysyl Oxidase-like 2/3” (J Med Chem, 2019).

Key:
[1] = Stability in human plasma assessed as half life; assay type: ADME, cell-free
[2] = Stability in human microsomes assessed as half life; assay type: ADME, Microsome
[3] = Protein binding in rat plasma; assay type: ADME, cell-free; conditions: read-out: PPB (converted)
[4] = Protein binding in dog plasma; assay type: ADME, cell-free, Canis lupus familiaris; conditions: read-out: PPB (converted)
Lysyl oxidase homolog 2 = biological target: T1, Lysyl oxidase homolog 2 (Homo sapiens, UniProt Q9Y4K0); assay: Substrate activity at recombinant human C-terminal His-tagged […] (1-774 residues) expressed in mouse myeloma cells assessed as oxidative turnover at 30 uM measured after 30 mins by horseradish peroxidase-coupled amplex red reagent-based fluorescence assay relative to DMSO; assay type: ADME, cell-based; conditions: 0.5 h
T1 sequence (Q9Y4K0 whole entry): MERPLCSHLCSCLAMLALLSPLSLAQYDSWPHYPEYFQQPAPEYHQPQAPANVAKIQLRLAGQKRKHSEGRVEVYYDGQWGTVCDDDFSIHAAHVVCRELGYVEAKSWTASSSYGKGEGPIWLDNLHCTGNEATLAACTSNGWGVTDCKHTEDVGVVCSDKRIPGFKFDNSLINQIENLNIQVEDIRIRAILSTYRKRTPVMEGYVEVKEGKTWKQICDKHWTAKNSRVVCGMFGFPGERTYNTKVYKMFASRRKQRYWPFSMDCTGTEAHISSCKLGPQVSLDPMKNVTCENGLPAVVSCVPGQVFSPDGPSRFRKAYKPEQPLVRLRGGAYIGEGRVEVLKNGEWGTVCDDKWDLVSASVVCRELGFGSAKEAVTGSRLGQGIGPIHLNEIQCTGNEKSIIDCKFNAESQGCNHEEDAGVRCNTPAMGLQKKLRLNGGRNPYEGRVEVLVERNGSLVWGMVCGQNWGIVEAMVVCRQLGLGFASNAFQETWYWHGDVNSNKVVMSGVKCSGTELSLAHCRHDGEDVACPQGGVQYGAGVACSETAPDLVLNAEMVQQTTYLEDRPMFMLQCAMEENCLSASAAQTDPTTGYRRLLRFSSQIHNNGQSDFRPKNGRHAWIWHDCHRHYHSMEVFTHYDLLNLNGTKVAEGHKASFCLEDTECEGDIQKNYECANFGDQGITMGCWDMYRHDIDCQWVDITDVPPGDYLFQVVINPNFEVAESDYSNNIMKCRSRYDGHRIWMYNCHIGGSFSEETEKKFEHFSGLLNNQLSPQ
Outline: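 LOXL2 incubated with compound, no substrate present. Hydrogen peroxide generation read by Amplex Red/HRP fluorescence (ex 565, em 590 nm). Oxidative turnover at 30 min expressed relative to DMSO.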

Lysyl oxidase homolog 3 = biological target: T2, Lysyl oxidase homolog 3 (Homo sapiens, UniProt P58215); assay: Inhibition of recombinant C-terminal His-tagged human LOXL3 (1 to 753 residues) expressed in CHO cells using putrescine as substrate preincubated with enzyme for 30 mins followed by substrate addition and measured every 2.5 mins for 30 mins by Amplex-Red oxidation assay
T2 sequence (P58215 whole entry): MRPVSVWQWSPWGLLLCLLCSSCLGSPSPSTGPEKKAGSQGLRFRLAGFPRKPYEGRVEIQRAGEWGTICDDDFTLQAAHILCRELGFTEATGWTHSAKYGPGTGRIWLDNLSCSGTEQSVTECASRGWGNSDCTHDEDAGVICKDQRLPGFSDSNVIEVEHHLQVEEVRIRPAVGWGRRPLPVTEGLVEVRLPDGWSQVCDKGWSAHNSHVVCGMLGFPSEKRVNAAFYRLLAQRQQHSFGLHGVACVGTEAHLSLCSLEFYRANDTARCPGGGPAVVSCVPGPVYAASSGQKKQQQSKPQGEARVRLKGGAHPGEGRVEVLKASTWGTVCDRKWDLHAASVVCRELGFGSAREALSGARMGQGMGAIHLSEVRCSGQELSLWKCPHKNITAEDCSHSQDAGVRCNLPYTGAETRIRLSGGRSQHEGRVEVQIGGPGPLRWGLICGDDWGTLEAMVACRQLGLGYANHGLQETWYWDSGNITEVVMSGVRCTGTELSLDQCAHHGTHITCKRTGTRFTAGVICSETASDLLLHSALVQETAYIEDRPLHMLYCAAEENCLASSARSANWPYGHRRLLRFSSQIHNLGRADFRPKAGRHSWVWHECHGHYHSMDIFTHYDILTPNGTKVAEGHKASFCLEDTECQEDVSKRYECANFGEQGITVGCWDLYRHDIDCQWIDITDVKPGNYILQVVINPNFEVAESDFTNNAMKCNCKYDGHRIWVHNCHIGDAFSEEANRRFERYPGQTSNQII
Outline: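 Recombinant human LOXL3 or LOXL4 preincubated 30 min at 37 °C with compound in 1.2 M urea/50 mM borate pH 8.2, then Amplex Red (120 µM)/HRP (1.5 U/mL) with 2 mM putrescine; fluorescence read every 2.5 min for 30 min.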

[5] = Stability in dog plasma assessed as half life; assay type: ADME, cell-free, Canis lupus familiaris
Protein-lysine 6-oxidase = biological target: T3, Protein-lysine 6-oxidase (Mus musculus, UniProt P28301); assay: Inhibition of LOX in mouse lung fibroblast cells using putrescine as substrate preincubated with enzyme for 30 mins followed by substrate addition and measured every 2.5 mins for 30 mins by Amplex-Red oxidation assay
T3 sequence (P28301 whole entry): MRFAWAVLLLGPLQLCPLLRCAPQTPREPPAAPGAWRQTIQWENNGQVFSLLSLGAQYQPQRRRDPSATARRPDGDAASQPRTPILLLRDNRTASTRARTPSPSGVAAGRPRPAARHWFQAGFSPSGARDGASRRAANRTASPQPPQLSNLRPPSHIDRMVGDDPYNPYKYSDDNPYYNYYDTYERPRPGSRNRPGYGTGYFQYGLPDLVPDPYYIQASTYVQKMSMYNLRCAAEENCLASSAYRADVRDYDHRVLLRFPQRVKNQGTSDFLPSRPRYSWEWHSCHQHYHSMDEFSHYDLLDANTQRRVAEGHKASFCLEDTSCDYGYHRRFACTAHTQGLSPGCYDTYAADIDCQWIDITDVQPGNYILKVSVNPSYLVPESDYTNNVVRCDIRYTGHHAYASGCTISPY
Outline: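 LOX from conditioned medium of fibroblasts cultured from homogenized mouse lung, concentrated and isolated as for the human fibroblast enzyme, in 1.2 M urea/50 mM borate pH 8.2. 30 min preincubation with compound at 37 °C, then Amplex Red/HRP plus putrescine; fluorescence read every 2.5 min for 30 min.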

For Cc1c(-c2cccc(S(=O)(=O)N(C)C)c2)c2cc(C(=O)O)ccc2n1C/C(F)=C/CN.Cl, the half-life [1] was > 2 h, the half-life [2] was > 1.5 h and the fraction unbound [3] was 0.12. For the same compound, the fraction unbound [4] was 0.14, the “fold change (FC)” value (Lysyl oxidase homolog 2) was 1 and the IC50 (Lysyl oxidase homolog 3) was 16 nM. The half-life [5] was > 2 h and the IC50 (Protein-lysine 6-oxidase) was 1750 nM.
